Experimental data pooled from the literature.
Target: Mitogen-activated protein kinase kinase kinase 1 (MAP3K1, Homo sapiens, UniProt Q13233)

| SMILES | effect on | action | method | tested at | quantity | value |
| --- | --- | --- | --- | --- | --- | --- |
| Cn1c(=O)n(-c2ccc(C(C)(C)C#N)cc2)c2c3cc(-c4cnc5ccccc5c4)ccc3ncc21 | enzyme activity | inhibitor |  | 10 µM | remaining activity | 67% |
| Cc1ccc(C(=O)Nc2ccc(CN3CCN(C)CC3)c(C(F)(F)F)c2)cc1C#Cc1cnc2cccnn12 | enzyme activity | inhibitor |  | 23.5 nM | remaining activity | 82% |
| CN(C)C(=O)Cn1cc(-c2nc(C3(c4ccc(-c5cnc(N)nc5)cc4)CC3)no2)cn1 | cell-free assay |  | competition with immobilised ligand | 1 µM | remaining binding | 77% |
| CC(C)(C)c1nc2c(s1)c1nc(N)ncc1c1ccc(NS(=O)(=O)c3c(F)cccc3F)c(F)c12 | enzyme activity | inhibitor | radiometric | 1 µM | remaining activity | 90% |
| COc1cc(/C=C/C(=O)CC(=O)/C=C/c2ccc(O)c(OC)c2)ccc1O | enzyme activity | inhibitor |  | 1 µM | activity vs control | 89% |
| Nc1ncnc2occ(-c3ccc(NC(=O)Nc4cc(C(F)(F)F)ccc4F)cc3)c12 | cell-free assay | inhibitor |  | 20 µM | remaining signal | 6.9% |
| CC1CCCN1c1nccc(-c2cnn3ncccc23)n1 (stereo not shown) | binding |  |  | 1 µM | remaining binding | 87% |
| CS(=O)(=O)NCC[C@H](NC(=O)c1cncc2c1cnn2-c1ccc(F)cc1)c1ccnc(S(C)(=O)=O)c1 | cell-free assay |  | competition with immobilised ligand | 1 µM | remaining binding | 100% |
| O=C(Nc1cnn(-c2csc(C(=O)NC3COC3)c2)c1)Nc1c(F)cccc1Cl | enzyme activity | inhibitor |  | 5 µM | remaining activity | 98.7% |
| CN(C)C(=O)Cn1cc(-c2nc([C@@](C)(c3ccc(-c4cnc(N)nc4)cc3)C3CC3)no2)cn1 | cell-free assay |  | competition with immobilised ligand | 1 µM | remaining binding | 90% |
| FC(F)(F)Oc1cccc(-c2cnc3ccc(-c4ccncc4)nn23)c1 | enzyme activity | inhibitor | radiometric | 1 µM | activity vs control | 94% |
| CC(C)(C)c1nc(-c2cccc(NS(=O)(=O)c3c(F)cccc3F)c2F)c(-c2ccnc(N)n2)s1 | enzyme activity | inhibitor | radiometric | 1 µM | remaining activity | 84% |
| Cc1sc(C(=O)NC2COC2)cc1-n1cc(NC(=O)Nc2c(F)cccc2Cl)cn1 | enzyme activity | inhibitor |  | 10 µM | remaining activity | 94.5% |
| CC(C)(O)[C@H]1CC[C@H](Nc2ccc3ncc(-c4cccc(C(F)(F)F)c4)n3n2)CC1 | enzyme activity | inhibitor |  | 1 µM | remaining activity | 99% |
| COc1cc(Nc2cnc(C#N)c(O[C@H](C)CN(C)C)n2)ncc1-c1cnn(C)c1 | enzyme activity | inhibitor | radiometric | 1 µM | remaining activity | 92% |
| Oc1cccc(-c2nc(N3CCOCC3)c3oc4ncccc4c3n2)c1 | enzyme activity | inhibitor |  | 10 µM | remaining activity | 97% |
